# Laboratory results: ChEMBL document CHEMBL3351353, “Molecular dynamics study-guided identification of cyclic amine structures as novel hydrophobic tail components of hPPARγ agonists” (Bioorg Med Chem Lett, 2014)
# Assay: Thermodynamic solubility of the compound in phosphate buffer at pH 7.2 to 7.4 at 1 mg after 48 hrs by shake flask method
# Assay type: physicochemical
# Conditions: read-out: Therm_solubility
# How it was run: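 Shake-flask method: 1 mg of solid ground in an agate mortar, taken up in 1.0 mL of a 1:1 mixture of phosphate buffer (pH 7.2–7.4) and EtOH, shaken 48 h at 25 °C. An aliquot was filtered (0.45 µm), the filtrate diluted in CH₃CN and analysed by HPLC-UV at 254 nm. Concentration was calculated from a prior calibration curve and corrected for dilution.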
row,solubility thermodynamic at 48 h [µg/mL],Compound
1,< 1,CCCOc1ccc(C[C@@H](Cc2ccccc2)C(=O)O)cc1CNC(=O)c1ccc(C23CC4CC(CC(C4)C2)C3)cc1
2,10,CCCOc1ccc(C[C@@H](Cc2ccccc2)C(=O)O)cc1CNC(=O)c1ccc(N2CCCCC2)cc1
3,< 10,CCCOc1ccc(C[C@@H](Cc2ccccc2)C(=O)O)cc1CNC(=O)c1ccc(N2CCCCCCC2)cc1
4,< 10,CCCOc1ccc(C[C@@H](Cc2ccccc2)C(=O)O)cc1CNC(=O)c1ccc(N2CCCC(C)(C)C2)cc1
5,< 10,CCCOc1ccc(C[C@@H](Cc2ccccc2)C(=O)O)cc1CNC(=O)c1ccc(N2CCC(C)(C)CC2)cc1
6,< 10,CCCOc1ccc(C[C@@H](Cc2ccccc2)C(=O)O)cc1CNC(=O)c1ccc(N2CC(C)(C)CC(C)(C)C2)cc1
7,10,CCCOc1ccc(C[C@@H](Cc2ccccc2)C(=O)O)cc1CNC(=O)c1ccc(N2C3CCCC2CC3)cc1
8,< 10,CCCOc1ccc(C[C@@H](Cc2ccccc2)C(=O)O)cc1CNC(=O)c1ccc(N2C3CCCC2CCC3)cc1
9,10,CCCOc1ccc(C[C@@H](Cc2ccccc2)C(=O)O)cc1CNC(=O)c1ccc(N2CC3CCC(C3)C2)cc1
10,< 10,CCCOc1ccc(C[C@@H](Cc2ccccc2)C(=O)O)cc1CNC(=O)c1ccc(N2C3CC4CC(C3)CC2C4)cc1
